This is a sample that favours compounds with a hit; in the whole collection about 2.9% have one here.
PG9 Ab binder – small molecules binding HIV-1 gp120 antibody PG9. 0.43% of 360,000 active. inhibition, % at 6.7 µM. TR-FRET gp120-PG9 antibody binding; in the data active = inhibition above about 8.5%
H9c2 TAG inh – inhibitors of triacylglycerol accumulation; H9c2 cells, Nile Red lipid (TAG) fluorescence; cells loaded with 200 µM oleic acid; inhibition, % at 12.5 µM; 0.66% of 230,000 active;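 active = pattern-corrected inhibition of lipid staining of at least 50% with the nuclear-stain viability signal not falling by more than 50%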;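 also: 0% = DMSO wells and 100% = triacsin C control wells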
beta cell repl – induces beta-cell replication in MIN6 cells | proliferation, % at 10 µM | MIN6 cells proliferation, ATPlite luminescence, 48 h; cells starved in 0.2% serum; 100% = growth in 10% serum | 0.29% of 330,000 active;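 active = compounds whose signal lies at least 3.5 SD above the mean of all wells on their plate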;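 also: 0% = DMSO-treated cells in low-serum medium and 100% = 10% serum control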
T cruzi inh – T. cruzi replication inhibition. T. cruzi beta-gal in NIH3T3, luminescence, 90 h. inhibition, % (concentration not given with the values). 1.4% of 300,000 active;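 active = mean inhibition across valid replicates above about 55%, limit read from the data; inconclusive = mean below that limit but half or more replicates reach it; inactive = mean below it, under half of replicates reach it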;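 also: signal also drops with host cell toxicity which is not excluded here; 0% = plate median of DMSO wells and 100% = zero luminescence signal; higher percent means less beta-gal luminescence so fewer parasites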
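Incubation – ≥90 h infection period, 3 h prior cell attachment · System – NIH/3T3 fibroblasts plus reporter T. cruzi · Doses – compound pinned at 50 nL/well, DMSO · Read-out basis – percent inhibition of parasite-derived β-gal signal · Signal – luminescent β-galactosidase signal after 60 min lysis · Also added – 5000 T. cruzi trypomastigotes/well · Medium – Low-serum DMEM with 2% FBS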
iPSC survival up – increases survival of single human iPS cells. hiPSC single-cell survival, ATPlite luminescence; 100% = ROCK inhibitor wells, 0% = DMSO. survival enhancement, % at 20 µM. 0.044% of 360,000 active; in the data active = survival enhancement above about 18%;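 also: cells exposed to compounds for 16 hours before the ATP read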
Rev-erbA mod – Rev-erb alpha (human) modulation; Rev-erbα–FITC-DNA binding, fluorescence polarization, 90 min; activity, % at 10 µM; 0.79% of 370,000 active;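 active = activity above about 14%, limit read from the data; passing the limit was not always enough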;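 also: 0% = DMSO wells with 35 nM protein and 100% = DMSO wells with 750 nM protein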
Target sequence (P20393 whole entry, looked up): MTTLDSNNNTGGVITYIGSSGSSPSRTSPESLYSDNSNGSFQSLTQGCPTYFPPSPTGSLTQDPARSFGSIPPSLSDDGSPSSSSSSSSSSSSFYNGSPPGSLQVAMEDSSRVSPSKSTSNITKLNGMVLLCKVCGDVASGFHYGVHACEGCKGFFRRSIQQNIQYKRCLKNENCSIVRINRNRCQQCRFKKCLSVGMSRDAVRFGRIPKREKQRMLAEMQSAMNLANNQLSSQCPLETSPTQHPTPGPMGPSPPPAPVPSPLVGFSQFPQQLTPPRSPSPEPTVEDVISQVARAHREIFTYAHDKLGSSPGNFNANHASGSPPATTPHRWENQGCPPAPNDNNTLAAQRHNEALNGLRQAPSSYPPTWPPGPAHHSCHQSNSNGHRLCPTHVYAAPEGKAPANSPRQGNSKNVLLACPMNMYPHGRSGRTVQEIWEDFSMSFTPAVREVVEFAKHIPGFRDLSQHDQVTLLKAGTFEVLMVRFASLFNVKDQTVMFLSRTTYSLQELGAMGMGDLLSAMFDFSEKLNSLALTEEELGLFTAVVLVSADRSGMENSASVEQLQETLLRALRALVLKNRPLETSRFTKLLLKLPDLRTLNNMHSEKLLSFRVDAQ
* hit, by the source's call; ? = inconclusive; . = not tested or not shown.

SMILES | PG9 Ab binder | H9c2 TAG inh | beta cell repl | T cruzi inh | iPSC survival up | Rev-erbA mod
O=C1c2ccc3c4c(ccc(c24)C(=O)N1CCCCO)C(=O)N(CCCCO)C3=O | -8 | 73* | . | 68* | -2 | 1
COc1ccc(-c2nc(CN3CCCCC3c3cccnc3)c(C)o2)c(F)c1 (centres undefined) | -1 | 12 | -3 | 64* | -2 | 2
O=C(Nc1ccc([N+](=O)[O-])cc1)Nc1ccc(N2CCOCC2)c2nonc12 | -2 | -33 | 0 | 71* | 0 | 5
COc1ccc(C(=O)NCc2ccc(C(=O)NCC(OC)OC)cc2)cc1OC | 1 | 8 | -4 | 4 | -1 | -3
Clc1nc(Oc2ccccc2)nc(-c2cn(-c3ccccc3)c3ccccc23)n1 | -3 | -4 | 0 | -9 | 1 | -11
COc1ccc(OC)c(NC(=O)c2ccccc2SC)c1 | 0 | . | 2 | -12 | 0 | 8
CCOc1ccc(-c2cnc(NCc3cccc4ccccc34)n2CCOC)cc1 | -1 | . | -5 | 72* | -1 | -4
N#C/C(=C/c1ccc(N2CCCCCC2)o1)c1ccc(Cl)cc1 | . | . | -6 | 65* | -5 | .
COc1ccc(NC(=O)CSc2nc3sc(C)c(C)c3c(=O)n2Cc2ccco2)cc1 | . | . | -4 | 52 | -1 | -2
CC(=O)n1cc([C@H]2C=C(C(=O)N3CCN(Cc4ccc5c(c4)OCO5)CC3)O[C@@H](OCc3ccc(CO)cc3)C2)c2ccccc21 | -1 | 17 | -7 | 56* | -2 | -1
CN(C)CCCN(C(=O)c1ccc2c(c1)CCCC2)c1nc2c(F)cccc2s1 | -1 | . | 0 | 58* | -2 | 2
CC1=CC(C)(C)N2C(=O)C3(C(C#N)=C(N)Oc4cc(C)oc(=O)c43)c3cc(C)cc1c32 (centres undefined) | -2 | -3 | -4 | 55* | 0 | -2
NC(=O)C1CCN(C(=O)CSc2ccsc2[N+](=O)[O-])CC1 | -2 | . | . | . | -1 | -3
CCN(CC)P(=O)(Nc1ccc(C)cc1Br)c1ccc(N(C)C)cc1NC(=O)c1ccco1 (centres undefined) | -1 | 33 | -5 | 64* | -1 | 1
O=C(COc1ccc(F)cc1)Nc1cc(S(=O)(=O)N2CCCCC2)ccc1N1CCCCC1 | 0 | 24 | -4 | 55* | 1 | 4
CC1(C)CC(N2CCCCC2)=CC(=[N+]2CCCCC2)C1 | -1 | 4 | -7 | 77* | 2 | 8
COc1ccc(N2CCN(c3oc(COc4ccccc4)nc3C#N)CC2)cc1 | -2 | -11 | 0 | . | -2 | 0
CCOc1ccc(-n2c(-c3ccccc3)c[n+]3c2CCCCC3)cc1 | -2 | -35 | -6 | 60* | -5 | -2
CCOc1ccc(OCC)c(NC(=O)CNS(=O)(=O)c2cccs2)c1 | 1 | 21 | 1 | 8 | -2 | 2
CCCNC(=O)C1CCCN(S(=O)(=O)c2ccc3c(c2)CC(C)N3C(=O)C2CC2)C1 (centres undefined) | 0 | 9 | 0 | 10 | 3 | 3
CC[n+]1c(/C=C/N(C)c2ccccc2)oc2ccc(F)cc21 | -3 | . | 0 | 30 | -2 | 4
COc1ccc(-c2coc3c(CN4CCCCC4C)c(O)ccc3c2=O)cc1 (centres undefined) | -1 | . | -2 | 5 | 0 | 6
CCOC(=O)C1(Cc2ccccc2)CCN(Cc2cccc(OC)c2O)CC1 | -3 | -18 | -3 | 11 | 0 | 9
CCOC(=O)c1nn(-c2ccccc2F)c2nc(-c3ccco3)c(C#N)c(=O)n12 | -1 | . | 2 | 4 | -1 | 14
CCCCc1c(CCC)c(=N)c2ccccc2n1C | -6 | -66 | -6 | 60* | -2 | 0
SMILES | PG9 Ab binder | H9c2 TAG inh | beta cell repl | T cruzi inh | iPSC survival up | Rev-erbA mod
CC1c2ccccc2SC(CCCN(C)C)c2ccccc21 (centres undefined) | 1 | . | -2 | 55* | -2 | 2
O=C(NCc1cccnc1)c1ccc(-c2cc(Cl)ccc2Cl)o1 | 0 | 13 | 0 | 56* | 1 | 0
COc1ccccc1CCNC(=O)c1cc(-c2ccncc2)nc2ccc(Br)cc12 | 3 | 14 | . | 89* | 0 | -14
O=C(NCc1cccs1)C1CCCN(S(=O)(=O)c2cccc3ccccc23)C1 (centres undefined) | . | . | . | . | . | 5
CN(C)c1ccc(CNCCC(Cc2ccccc2)c2ccco2)cc1 (centres undefined) | -1 | 17 | -6 | 61* | 0 | -6
O=C(CN1CCCC1)Nc1ccc(-c2nc3cc(NC(=O)CN4CCCC4)ccc3o2)cc1 | 2 | 52* | -5 | 51 | -6 | -1
Cc1ccc(-n2cc(CNCCc3cscn3)c(-c3ccc(F)cc3)n2)cc1 | -1 | 17 | -6 | 34 | -2 | -3
COc1ccccc1/C=C/C=C1\Oc2c(ccc(O)c2CN(C)C)C1=O | -9 | 6 | -6 | 5 | -1 | 1
CCC1CCc2sc(C(=O)NC3CCN(Cc4ccccc4)CC3)cc2C1 (centres undefined) | -3 | -11 | -7 | 60* | 0 | 5
Cc1cc(C)c(S(=O)(=O)c2c(C)cccc2C)c(Cl)n1 | -2 | . | 0 | 47 | 0 | -3
COc1ccc(CCN(Cc2cccs2)S(=O)(=O)c2ccc(S(=O)(=O)N(C)C3CCCCC3)cc2)cc1OC | 1 | . | -1 | 61* | -2 | 0
CCn1c2ccccc2c2cc(C3C(C#N)=C(N)Oc4n[nH]c(COC)c43)ccc21 (centres undefined) | 0 | . | -4 | -14 | -1 | 5
NC(N)=N/N=C/c1ccc(Cl)cc1Cl | 0 | 18 | -4 | 62* | 0 | 8
CC(C)(C)C1CCc2sc(C(=O)NNC(=O)CCl)cc2C1 (centres undefined) | -1 | 24 | . | 67* | -4 | -1
CN(C)CC(C)(C)CNC(=S)Nc1cc(S(=O)(=O)N2CCOCC2)ccc1Cl | -1 | 5 | 2 | 53 | 0 | 1
CCN(CCCNC(=O)COc1cc(=O)n(CC)c2ccccc12)Cc1ccccc1 | -2 | . | -3 | 15 | 0 | 2
COc1cc(CN2CCCC(CCC(=O)NCc3ccc(C)o3)C2)cc2c1OCO2 (centres undefined) | -1 | . | 0 | 69* | -2 | -4
CCNC(=S)N1CCN(c2ccccn2)CC1 | -2 | -2 | 1 | 1 | 2 | -5
Cc1cc(C)nc(N2CCN(C(=O)c3ccc(S(=O)(=O)N4CCCCCC4)cc3)CC2)n1 | 0 | 2 | -1 | -2 | 0 | -4
Fc1ccc(-n2nnc(-c3cccnc3)n2)cc1 | 0 | 9 | 2 | -16 | -1 | 5
c1ccc(C2c3[nH]c4ccccc4c3CCN2Cc2cccn2-c2ccccn2)nc1 (centres undefined) | -2 | 11 | -2 | 39 | 0 | -4
Cc1oc(-c2cccc(Cl)c2)nc1CN1CCCC(C(=O)NCCCN2CCOCC2)C1 (centres undefined) | 0 | -5 | -3 | 63* | 1 | 1
COc1cc(C2NC(=S)NC3=C2CCc2ccccc23)cc(OC)c1OC (centres undefined) | 0 | . | -3 | -3 | -1 | -5

Source: PubChem
